The list is not random: actives were taken first. Their share in the collection is about 3.1%.
CFTR F508del cor – F508del CFTR correction, initial screen, CFBE line, single point | 0.36% of 350,000 active | CFBE cells, YFP halide quenching; stimulated with forskolin plus potentiator P3; % fluorescence drop versus neutral controls | activity (quench increase), % at 7.58 µM;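 active = mean added fluorescence quench of at least 8% versus neutral control, with both replicates also reaching 8%; inconclusive = only one of the mean or replicate conditions met; inactive = mean below 8% and not both replicates reaching 8%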;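 note: cells transiently co-express mutant CFTR-F508del with the halide-sensitive YFP; corrector assay measuring rescue of mutant channel to the surface after 24 h compound exposure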
ERAP1 inh – human ERAP1 aminopeptidase inhibitors, primary screen, biochemical, single point, plate reader | Endoplasmic reticulum aminopeptidase 1 (Homo sapiens), Q9NZ08 | recombinant ERAP1, Leu-AMC fluorescence, 60 min | inhibition, % at 10.7 µM | 0.15% of 340,000 active | AID 652197, 2013;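 active = mean replicate inhibition of at least 30%, or all replicates individually reaching that 30% level; inactive = mean below 30% and not every replicate reaching it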;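 note: 0% = neutral control wells and 100% = L-leucinethiol positive control wells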
Target sequence (Q9NZ08 whole entry, looked up): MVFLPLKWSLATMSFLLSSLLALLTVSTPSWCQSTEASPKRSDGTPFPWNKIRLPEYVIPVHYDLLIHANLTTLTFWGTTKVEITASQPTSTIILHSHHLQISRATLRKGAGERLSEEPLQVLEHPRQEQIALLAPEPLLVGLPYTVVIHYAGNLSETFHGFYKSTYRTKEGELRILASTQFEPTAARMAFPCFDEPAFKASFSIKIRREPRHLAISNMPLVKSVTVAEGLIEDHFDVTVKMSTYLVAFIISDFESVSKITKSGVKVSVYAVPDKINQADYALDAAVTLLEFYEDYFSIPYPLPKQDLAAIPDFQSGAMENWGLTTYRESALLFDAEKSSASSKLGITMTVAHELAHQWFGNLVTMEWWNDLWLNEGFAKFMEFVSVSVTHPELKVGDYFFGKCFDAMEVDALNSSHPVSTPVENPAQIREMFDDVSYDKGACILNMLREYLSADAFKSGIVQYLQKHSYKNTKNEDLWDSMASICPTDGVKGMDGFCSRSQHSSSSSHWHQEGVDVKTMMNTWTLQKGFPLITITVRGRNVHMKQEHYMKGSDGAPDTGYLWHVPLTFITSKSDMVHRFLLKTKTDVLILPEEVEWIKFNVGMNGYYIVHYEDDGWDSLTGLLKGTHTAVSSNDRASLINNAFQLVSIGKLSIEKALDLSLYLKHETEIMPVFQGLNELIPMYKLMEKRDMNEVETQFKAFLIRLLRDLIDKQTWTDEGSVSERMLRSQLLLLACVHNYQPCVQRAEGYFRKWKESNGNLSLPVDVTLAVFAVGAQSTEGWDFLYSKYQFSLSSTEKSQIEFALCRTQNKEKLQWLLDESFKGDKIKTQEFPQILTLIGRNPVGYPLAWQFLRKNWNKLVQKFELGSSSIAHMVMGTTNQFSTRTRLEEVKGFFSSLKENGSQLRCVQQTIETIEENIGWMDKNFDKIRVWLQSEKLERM
S100A4 MyoIIA – inhibitors of S100A4-myosin IIA peptide binding, primary screen, biochemical, fluorescence polarization, TAMRA-MyoIIA peptide | inhibition, % at 10.7 µM | 0.14% of 360,000 active | Protein S100-A4 (Homo sapiens), P26447 | AID 652163, 2013;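 active = mean inhibition of at least 70% across replicates, with every replicate also reaching that level; inconclusive = mean inhibition reaches 70% but some replicates fall short; inactive = mean inhibition below 70%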
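Assay system: human S100A4 monomer with TAMRA-labelled myosin IIA peptide / Buffer or medium: Calcium-containing HEPES buffer, pH 7.2 / Reagent: TAMRA-labelled myosin IIA heavy-chain peptide probe, 5 nM / Compound: one dose per compound / Timing: polarization read 5 min after assay mix addition, stable 5–60 min / Benchmarks: neutral control DMSO, positive control TFP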
rRNA inh HTS – reduced GFP signal of wild-type E. coli, primary screen, bacterial rRNA inhibitor project, GFP/RFP fluorescence, OD600, single point. E. coli WT GFP vs humanized-ribosome RFP mutants, 24 h; stronger effect = lower value; DMSO median 0, no signal -100. GFP signal change (wild-type ribosome), % (test concentration not listed). 1.6% of 350,000 active. AID 720706, 2013;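 active = significant combined selectivity score with lowered wild-type GFP, culture density cut under 30%, mutant RFP and density less affected; inactive = any of these conditions unmet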
SIRT5 inh – SIRT5 desuccinylase inhibitors, primary screen, biochemical, fluorescence imaging, single point, set 5; NAD-dependent protein deacylase sirtuin-5, mitochondrial (Homo sapiens), Q9NXA8; Purified SirT5, succinyl-peptide AMC, trypsin-coupled fluorescence; inhibition, % at 15 µM; 1.1% of 330,000 active; AID 652115, 2013; in the data active = inhibition above about 15%; inconclusive = no clear call, values can overlap the other calls
HepG2 tox – cytotoxicity in HepG2 cells, dose response, cytotoxicity control, cell-based, CellTiter-Glo luminescence, cherry-pick, set 4; shares compounds with rRNA inh HTS; activity change, negative = cytotoxicity, unspecified at 26 µM; AID 743480, 2014; 30 tested, under 10 active; HepG2 viability, ATP luminescence, 72 h;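 active = compounds whose fitted half-maximal signal-loss concentration is at most twice their highest valid dose; inconclusive = flat curve with 30 to 70% signal loss, or poor fit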
AID977621 – growth inhibition of wild-type GFP E. coli, dose response, H69 mutant RFP, cherry-pick; 1,900 tested, under 10 active; E. coli wild-type GFP strain growth, fluorescence, 24 h; activity change, negative = inhibition at 50 µM; shares compounds with rRNA inh HTS;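 active = Wild-type ribosome reporter drop at least double the humanized mutant ribosome reporter drop, growth loss under a set limit; inconclusive = no clear call, values can overlap the other calls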;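 note: wild-type GFP and H69 mutant RFP strains grown together 50/50 in each well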
AID977628 – E. coli growth inhibition, wild-type GFP versus h24 humanized RFP strain, dose response, h24 mutant RFP vs wild-type GFP, cherry-pick | shares compounds with rRNA inh HTS | E. coli WT GFP strain growth, fluorescence, 24 h | activity change, negative = inhibition at 50 µM | 1,900 tested, under 10 active;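 active = compound lowering the normal-ribosome reporter at least twice as much as the humanized-ribosome reporter, growth loss under a set limit; inconclusive = no clear call, values can overlap the other calls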;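 note: wild-type GFP and h24 humanized RFP strains co-cultured 1 to 1 per well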
The depositor's hits bear a star; ? = inconclusive; . = no result given.

SMILES	CFTR F508del cor	ERAP1 inh	S100A4 MyoIIA	rRNA inh HTS	SIRT5 inh	AID977621	AID977628	others
CC(CNc1ccc(Cl)cc1)(CNc1ccc(Cl)cc1)[N+](=O)[O-]	2.4	-4.8	-2.1	-20.3*	-1.3	?	?	HepG2 tox=16.3
CN(C[C@H]1[C@@H](c2ccccc2)[C@@H](CO)N1C(=O)C1CCC1)C(=O)c1ccncc1	-0.2	1.2	8.0	1.0	-2.8	.	.
CCCC#Cc1ccc2c(c1)O[C@H](CN(C)C(=O)c1cnccn1)[C@@H](C)CN([C@@H](C)CO)S2(=O)=O	2.8	1.7	3.5	1.4	-1.9	.	.
O=C(c1cc(C(=O)N2CCOCC2)c2nc3ccccc3n2c1)c1cc(Cl)cc(Cl)c1O	1.7	.	-2.5	-18.5*	-1.3	.	?
COc1ccc(Nc2nc(C)nc3c2oc2ccccc23)c(OC)c1	-3.0	11.2	-5.5	7.5	0.8	.	.
C[C@@H]1CN([C@@H](C)CO)C(=O)c2cc(-c3ccncc3)cnc2O[C@H]1CN(C)Cc1cccnc1	-2.5	0.1	5.8	2.0	2.8	.	.
CC(C)NC(=O)N[C@@H]1CC[C@H](CCN)O[C@H]1CO	-0.4	-4.2	2.2	4.8	-1.3	.	.
COCC(=O)Nc1ccc2c(c1)C(=O)N(C)[C@H]1CC[C@@H](CC(=O)NCc3ccccc3Cl)O[C@H]1CO2	-1.2	.	.	-1.3	.	.	.
C[C@H](CO)N1C[C@H](C)[C@@H](CN(C)C(=O)NC2CCCC2)Oc2ncc(-c3ccccc3)cc2C1=O	4.0	1.3	4.3	-0.8	-2.4	.	.
COc1ccc2c3c(n(C)c2c1)[C@@H](CO)N(C(=O)Cc1ccccc1)CC31CCN(C(=O)Cc2ccccc2)CC1	-1.2	-3.1	3.8	-4.7	2.7	.	.
CNC[C@H]1OCCCC[C@@H](C)Oc2ccc(NC(=O)Nc3cccc4ccccc34)cc2C(=O)N([C@@H](C)CO)C[C@H]1C	-0.7	-3.0	3.4	-24.6*	2.0	.	?
O=C(COc1cccc2c1CCN(Cc1ccccc1F)C2=O)N1CCCCC1	0.2	-0.8	2.3	-39.0*	-6.0	.	?
CCC(CO)Oc1cc(NC(=O)c2ccccc2F)c2ncn(C(C)C)c2c1 (stereo unspecified)	-0.4	3.5	-27.2	-20.2*	.	.	?
COc1ccc(C(=O)CSc2nc3ccccc3n2CC(=O)c2ccccc2)cc1	-3.3	-2.8	?	-27.8*	-6.7	-1.4	-12.2
Cc1cc2nc(-c3ccc4c(c3)CCC4)ccn2n1	-2.6	9.3	-1.0	-30.6*	-0.2	.	?
COc1ccc(NC(=O)CCC(=O)c2cccs2)cc1S(=O)(=O)Nc1ccc(Cl)cc1	.	12.7	-2.8	-19.4*	-1.7	-14.8	.
Cc1ccn2cc(-c3cccc(NC(=O)c4cccs4)c3)nc2c1	0.9	-3.7	-1.2	-35.9*	-1.7	-5.42	-13.3
Cc1onc(-c2ccccc2)c1C(=O)NC(=S)NNC(=O)c1ccco1	-4.4	.	1.4	-54.0	2.4	.	.
COCC#Cc1cnc2c(c1)C(=O)N([C@@H](C)CO)C[C@H](C)[C@@H](CN(C)Cc1ccc(-c3ccccc3)cc1)O2	4.3	.	.	-0.5	-1.2	.	.
COc1cc(OC)cc(C(=O)Nc2ccc(S(=O)(=O)Nc3cnc4ccccc4n3)cc2)c1	-1.8	-6.8	9.4	-43.6*	-1.1	-1.62	.
CCCCN(Cc1ccccc1)S(=O)(=O)c1c(N)n(C)c(=O)n(C)c1=O	2.0	-3.2	-3.5	.	0.8	.	.
COc1ccc(NC(=O)CCSc2ccc(C)cc2)cc1S(=O)(=O)Nc1ccccc1Cl	.	-1.9	0.5	0.2	-3.8	.	.
O=C(O)c1ccc(Cl)c(NCc2ccncc2)c1	-2.6	3.5	-4.7	9.2	-2.6	.	.
CNC(=O)c1cc(C(=O)c2ccc(C(F)(F)F)cc2F)c[nH]1	0.6	-0.4	-1.1	-25.0*	-3.6	-7	?
Cc1cc(SCC(=O)OCC(=O)NCC2CCCO2)c(C)cc1Br (stereo unspecified)	-3.3	-3.2	-22.7	-25.1*	2.0	-17.1	.
SMILES	CFTR F508del cor	ERAP1 inh	S100A4 MyoIIA	rRNA inh HTS	SIRT5 inh	AID977621	AID977628	others
O=C(c1ccncc1)N1C[C@@H]2[C@H](c3ccccc31)[C@H](CO)N2C(=O)CN1CCOCC1	-1.0	0.2	1.3	4.7	2.4	.	.
CCCc1nc2oc3c(NCCCN(C)C)ncnc3c2c2c1CCCC2	-0.5	0.6	-1.5	-22.6*	-6.3	-7.31	.
CCCC(=O)Nc1ccc2c(c1)OC[C@H](C)N(C(=O)c1cnccn1)C[C@H](C)[C@H](OC)CN(C)C2=O	0.9	-3.7	2.9	0.4	-2.9	.	.
COc1ccc(C)cc1NC(=O)C(OC(=O)c1cnccn1)c1ccccc1 (stereo unspecified)	0.0	2.4	-0.5	-3.6	-2.6	.	.
Cn1ccc2cc(-c3ccc4ncnc(NCc5cccs5)c4c3)ccc21	-0.2	-2.2	-4.6	-23.6*	2.8	?	-10.9
COc1ccc(NC(=O)N(C)C[C@@H]2Oc3ccc(NC(=O)Nc4ccc5c(c4)OCO5)cc3C(=O)N([C@@H](C)CO)C[C@@H]2C)cc1	1.2	1.0	1.6	-0.2	3.4	.	.
C[C@H]1CN([C@@H](C)CO)C(=O)Cc2cc(NC(=O)Nc3cccc4ccccc34)ccc2O[C@H]1CN(C)C(=O)Nc1ccc(F)cc1	-1.9	-3.0	-9.5	-5.0	5.5	.	.
NC(=O)c1cc(C(=O)c2ccccc2Cl)c[nH]1	-0.7	-4.6	-4.1	-5.2	0.7	.	.
COc1cccc(S(=O)(=O)N2CCCCN3[C@H](CO)[C@@H](c4ccc(C#CC(C)C)cc4)[C@@H]3C2)c1	-1.1	2.2	54.1	6.8	-0.3	?	.
CCc1cc(CN2CCOCC2)c(NC(=O)c2ccccc2)s1	-0.6	-1.2	-10.3	-17.4*	0.6	-0.08	-4.82
O=C(NCc1ccccc1)C1C(=O)Nc2ccccc2C(=O)N1c1ccc2c(c1)OCCO2 (stereo unspecified)	-0.4	.	-2.9	-17.3*	-0.3	3.71	-3.78
O=C(N[C@H]1CC[C@H](CC(=O)N2CCCCC2)O[C@H]1CO)c1cccc(F)c1	-2.4	-4.2	31.5	-0.6	0.8	.	.

Screening results as filed in PubChem.
